Compounds with a hit are over-represented: about 0.77% of the library has one in this group of screens.
bIAP activator: intestinal alkaline phosphatase (bovine) activation | purified bovine IAP, CDP-star luminescence, 30 min; stronger effect = higher value; fold of DMSO-control signal, blank-subtracted | activation factor at 20 µM | actives 0.17% (n = 200,000) | AID 1016;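 active = activation factor of 2 or more at 20 µM, a signal rise over negative controls twice the positive control's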
mIAP block: mouse IAP inhibition; purified mouse IAP, CDP-Star luminescence, 30 min; inhibition, % at 10 µM; actives 0.2% (n = 330,000); AID 2806;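 active = inhibition of at least 40% at 10 µM in the primary screen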
hIAP activ: human IAP activation | purified human IAP, CDP-Star luminescence, 30 min; stronger effect = higher value; 1 = vehicle-only enzyme, 0 = enzyme-free background | activation factor at 10 µM | actives 0.16% (n = 330,000) | AID 2524;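 active = activation factor of the enzyme at least 2-fold when tested at 20 µM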
Target sequence (P09923 whole entry, looked up): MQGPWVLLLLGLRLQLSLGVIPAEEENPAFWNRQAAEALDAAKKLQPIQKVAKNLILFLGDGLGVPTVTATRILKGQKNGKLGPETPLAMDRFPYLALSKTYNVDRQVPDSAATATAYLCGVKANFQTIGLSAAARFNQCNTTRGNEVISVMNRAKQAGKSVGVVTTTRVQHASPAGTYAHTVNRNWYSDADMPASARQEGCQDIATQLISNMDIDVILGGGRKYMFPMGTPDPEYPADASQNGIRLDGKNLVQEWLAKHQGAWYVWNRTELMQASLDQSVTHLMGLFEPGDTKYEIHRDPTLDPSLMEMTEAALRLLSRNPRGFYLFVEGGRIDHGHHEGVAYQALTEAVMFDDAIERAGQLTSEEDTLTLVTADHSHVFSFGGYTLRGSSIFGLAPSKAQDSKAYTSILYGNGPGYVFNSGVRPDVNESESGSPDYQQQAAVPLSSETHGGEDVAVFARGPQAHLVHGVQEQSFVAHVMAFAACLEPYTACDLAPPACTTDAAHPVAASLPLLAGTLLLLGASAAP
bIAP inhibitor: intestinal alkaline phosphatase (bovine) inhibition. purified bovine IAP, CDP-star luminescence, 30 min. inhibition, % at 20 µM. 190,000 tested, under 10 active. AID 1019;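 active = over 50% inhibition of intestinal alkaline phosphatase at 20 µM in the single-dose screen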
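test system = bovine IAP enzyme | medium = DEA buffer 100 mM, pH 9.8, with MgCl2 1.0 mM, ZnCl2 0.02 mM | detection = luminescence | dosing = single compound dose of 20 µM, 2% DMSO final | incubation = 30 min reaction at room temperature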
mIAP activ: increases mouse intestinal alkaline phosphatase activity. muIAP, CDP-Star luminescence, 30 min; stronger effect = higher value; 1 = vehicle-only enzyme signal, 0 = enzyme-free wells. actives 0.24% (n = 330,000). AID 2805. activation factor at 10 µM;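 active = activation factor of at least 2 at 20 µM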
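Assay system: mouse IAP enzyme; reagent: chemiluminescent substrate CDP-Star; dosing: test compounds delivered from DMSO solution; schedule: 30 min at room temperature; measured by: luminescence from enzymatic CDP-Star hydrolysis; controls: DMSO-only wells and no-enzyme negative control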
hIAP block: blocks human intestinal alkaline phosphatase; P09923; AID 2544; purified IAP, CDP-Star luminescence, 30 min; inhibition, % at 10 µM; actives 0.12% (n = 330,000);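 active = inhibition reaching a set limit with compound at 10 µM in the primary screen, cut at about 35% in these data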
hIAP act conf: human IAP activation confirmation; AID 434926; activation (%Activity, negative = activation), % at 8.3 µM; actives 10% (n = 880); shares compounds with hIAP activ; purified IAP, CDP-Star luminescence, 30 min; stronger effect = lower value;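 active = at least twofold enzyme activation in any of six single-dose repeats, which the averaged readout prints as negative percent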
Each line names hits and unclear results; the compound was inactive in the other large screens (follow-up assays come after a bar, where shown).

O=C(O)COc1ccc2c3c(c(=O)oc2c1)CCCC3	none
O=C(Nc1ccc(F)cc1)c1ccc2snnc2c1	hIAP block 35 (no result: bIAP activator, bIAP inhibitor) | hIAP act conf inactive
Cc1ccc(-n2c(Cc3ccccc3)nnc2SCC(=O)NNC(=O)Cc2ccccc2)cc1	hIAP activ 2 | hIAP act conf inactive
CCc1ccc(C(C)NC(=S)NC2CCCCC2)cc1 (stereo not given)	none (no result: bIAP activator, bIAP inhibitor)
CCN1C(=O)CC(C(=O)Nc2ccc(F)cc2)SC1=Nc1cccc(OC)c1 (stereo not given)	none
Cc1ccc(-n2nc(C)c3c2OC(N)=C(C#N)C3c2ccncc2)cc1 (stereo not given)	none
O=C1/C(=C\c2ccc(O)c(O)c2)N=C2CCCCCN12	hIAP block 57 (no result: bIAP activator, bIAP inhibitor) | hIAP act conf inactive
O=C(NCC(F)(F)F)Nc1cccnc1	hIAP block 54.0 | hIAP act conf inactive
COC(=O)CN=Cc1c(O)n(-c2ccc(Cl)cn2)c(=O)c2ccccc12	none
Cc1nc(SCCc2ccccc2)[nH]c(=O)c1C	none (no result: bIAP activator, bIAP inhibitor)
N#CC1(c2ccccc2)CCC(NCCc2ccccc2)CC1 (stereo not given)	none (no result: bIAP activator, bIAP inhibitor)
O=C(NC(=S)NNC(=O)c1ccccc1O)c1cccnc1	hIAP activ 2.05 | hIAP act conf inactive
C[C@H](CO)N1C[C@H](C)[C@@H](CN(C)C(=O)Nc2ccc(C(F)(F)F)cc2)Oc2ccc(NC(=O)Nc3ccc(C(F)(F)F)cc3)cc2C1=O	none (no result: bIAP activator, bIAP inhibitor)
Cc1nc(SCC(=O)Nc2ccc(OCc3ccccc3)cc2)n[nH]1	none
NNC(=O)c1nc[nH]c1C(=O)Nc1ccccn1	hIAP activ 2 | hIAP act conf inactive
Cc1cnc(C(=O)NNC(=O)c2ccc(Br)cc2)cn1	hIAP activ 2.22 (no result: bIAP activator, bIAP inhibitor) | hIAP act conf inactive
O=C(NC1CCCCCC1)c1ccc(-n2cnnc2)cc1	hIAP block 35 (no result: bIAP activator, bIAP inhibitor) | hIAP act conf -59
CC1Cn2c(nnc2C23CC4CC(CC(C4)C2)C3)S1 (stereo not given)	hIAP activ 2.04 | hIAP act conf inactive
CC(OC(=O)C1CC1)C(=O)Nc1cccc(S(=O)(=O)N2CCOCC2)c1 (stereo not given)	none (no result: bIAP activator, bIAP inhibitor)
CC(Sc1nc2c(N)ncnc2n1CCOc1ccccc1)C(=O)O (stereo not given)	none (no result: bIAP activator, bIAP inhibitor)
Cc1cc(C)cc(Oc2nn[nH]n2)c1	none
CCOC(=O)CSc1nnc(Cc2ccccc2)n1-c1ccc(C)cc1	none
CCCCN(CC)S(=O)(=O)c1c(C)[nH]c(=O)[nH]c1=O	none
COCCCNC(=S)N/N=C/c1ccc2ccccc2c1	none (no result: bIAP activator, bIAP inhibitor)
COC(=O)c1ccccc1-c1c2ccc(=N)cc-2oc2cc(N)ccc12	hIAP block 38 (no result: bIAP activator, bIAP inhibitor) | hIAP act conf inactive
COc1ccc(CN(C)C2CCN(C)CC2)cc1OC	none (no result: bIAP activator, bIAP inhibitor)
C/C(=N\NC(=O)C1CC1)c1ccccc1Br	hIAP block 35 (no result: bIAP activator, bIAP inhibitor) | hIAP act conf inactive
Cc1ccccc1N1CCN(C(=O)c2ccccc2NC(=O)/C=C\C(=O)O)CC1	hIAP block 37.1 | hIAP act conf inactive
N#C/C(=C\c1ccccc1)C(=O)NC(=O)Oc1ccccc1	hIAP block 38 | hIAP act conf inactive
O=c1/c(=C\c2ccc(O)cc2)sc2n1C(c1ccccc1)C(c1ccccc1)=NN=2 (stereo not given)	hIAP block 37 | hIAP act conf inactive
CCOC(=O)c1sc(NC(=O)Nc2ccccc2)cc1C	none
CCCCc1ccc(NC(=O)CSc2nc3ncccc3[nH]2)cc1	hIAP activ 2.1 (no result: bIAP activator, bIAP inhibitor) | hIAP act conf inactive
O=C(CC1C[C@H](C(=O)N2CCOCC2)[C@@]2(CCC3CCCC3)c3[nH]c4ccccc4c3CCN2C1=O)NCC12CC3CC(CC(C3)C1)C2 (stereo not given in full)	none (no result: bIAP activator, bIAP inhibitor)
CCOc1ccccc1C(=O)NC1CC2CCCC(C1)N2Cc1nnnn1Cc1ccco1 (stereo not given)	none
CN1/C(=C/c2cccc[n+]2CCO)Sc2ccccc21	hIAP block 37 (no result: bIAP activator, bIAP inhibitor) | hIAP act conf inactive
Cc1ccnc2nc(C(=O)OCC(=O)Nc3ccc([N+](=O)[O-])cc3Br)nn12	none (no result: bIAP activator, bIAP inhibitor)
COc1cc(/C=C2\N=C3CCCCCN3C2=O)ccc1O	none (no result: bIAP inhibitor)
S=C(NCCc1ccccc1)Nc1ccccc1Cl	none
O=C(NCC1CCCO1)C(=O)N/N=C/c1cc(Cl)ccc1O (stereo not given)	hIAP activ 2 (no result: bIAP activator, bIAP inhibitor) | hIAP act conf inactive
CN(C(=O)c1ccc(NC(=O)Cc2cccc(NC(=O)C3CCN(C(=O)C4CCC4)CC3)c2)cc1)C1CCCC1	none (no result: bIAP activator, bIAP inhibitor)
O=C(NCCc1ccccc1)c1c(F)cccc1F	none
O=C(CCCSc1nc(-c2ccco2)cc(C(F)(F)F)n1)NCc1cccs1	hIAP block 37.2 | hIAP act conf inactive
Cc1cccc(N(Cc2nnc3n2CCCCC3)C(=O)Nc2ccccc2)c1	none
COc1cc(C(=O)NC(=S)NNC(=O)c2cnccn2)cc(OC)c1OC	hIAP activ 2.16 | hIAP act conf inactive
S=c1[nH]nc(COc2ccccc2)n1/N=C/C=C/c1ccccc1	none
COc1cccc(-c2cc(C(=O)N3CCc4ccccc4C3)[nH]n2)c1	none (no result: bIAP activator, bIAP inhibitor)
CCCC(C(=O)NCCC(C)C)N(Cc1ccc(F)cc1)C(=O)c1snc(C(N)=O)c1N (stereo not given)	none (no result: bIAP activator, bIAP inhibitor)
O=C(NCCc1ccc(Cl)cc1)c1ccc2[nH]c(=O)c(=O)[nH]c2c1	hIAP activ 2 (no result: bIAP activator, bIAP inhibitor) | hIAP act conf inactive
Cc1cccc(OCC(O)CNC(=O)c2ccccc2C(=O)O)c1 (stereo not given)	none (no result: bIAP activator, bIAP inhibitor)
CCn1nc(C)c(/C=N\NC(=O)c2ccc3c(c2)OCO3)c1C	none
Cc1ccc(NC(=O)CCC(=O)NNC(=S)Nc2ccccc2)c(C)c1	hIAP activ 2.06 | hIAP act conf inactive
COc1ccc(C(=O)C2CCCN(S(=O)(=O)c3ccccc3F)C2)c(C)c1 (stereo not given)	none (no result: bIAP activator, bIAP inhibitor)
N#Cc1cc(Oc2ccccc2)c(-n2nnc3ccccc32)cc1C#N	hIAP block 35 | hIAP act conf inactive
Cc1cc(=O)[nH]c(SCC(=O)c2ccc(O)c(O)c2)n1	hIAP block 43.3 (no result: bIAP activator, bIAP inhibitor) | hIAP act conf inactive
Nc1c2c(nn1-c1ccc(F)cc1)CSC2	none (no result: bIAP activator, bIAP inhibitor)
CCCCCc1c(C)nc(Nc2nc(C)c3cc(OC)ccc3n2)[nH]c1=O	hIAP activ 2.1 | hIAP act conf inactive
Cc1cc2nc(C3CCN(Cc4nnnn4Cc4cccs4)CC3)[nH]c2cc1C	hIAP block 37 (no result: bIAP inhibitor) | hIAP act conf inactive
CCn1c(C)nc2cc(C(=O)NNC(=S)Nc3ccc(Cl)cc3Cl)ccc21	hIAP activ 2.1 | hIAP act conf inactive
On1onc2c3cc(-c4ccccc4)nc3ccc21	hIAP block 37 | hIAP act conf inactive
CSC1=C(C#N)C(c2ccccc2)C(C(C)=O)=C(C)N1 (stereo not given)	none
CCc1[nH]nc(C(=O)N2CCCC(C(=O)c3cccc(C(F)(F)F)c3)C2)c1C (stereo not given)	none (no result: bIAP activator, bIAP inhibitor)
